≈ marks a conversion by molar mass, not a printed value.

Broadly, the Kd is the constant that tells how readily two partners part at equilibrium. In general, logD refers to lipophilicity at a set pH, counting ionised and neutral species.

Data set [1] is described as follows: Competitive binding affinity to 6His-tagged recombinant Escherichia coli FimH lectin domain expressed in Escherichia coli HM125 after 24 hrs in presence of fluorescence labelled N-(2-(3-(3',6'-dihydroxy-3-oxo-3H-spiro[isobenzofuran-1,9'-xanthene]-5-yl)thioureido)ethyl)-4-methylbenzamide by fluorescence polarization assay. The method in brief:
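FimH lectin domain (His6-tagged via thrombin site) was expressed in E. coli HM125 and affinity-purified. Serially diluted competitor was added to 50 nM protein plus 50 nM fluorescent ligand in 20 mM HEPES pH 7.4, 150 mM NaCl, 50 μg/mL BSA. Mixtures were incubated ≥24 h at equilibrium, and FP was read at 485/528 nm. KD came from an equilibrium competition fit, n = 3, SD.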
(Fluorescence polarisation rises when a labelled molecule tumbles more slowly, as on binding a larger partner.)

A short description of data set [2]: Kinetic solubility of compound in pH 7.4 buffer after 15 hrs. The data set is classed as physicochemical. As to conditions: read-out: Kinetic_solubility. The gist of the method: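 DMSO stock (100 mM) was diluted into aqueous universal buffer pH 7.4 to 1 mM final (1% DMSO), in triplicate. After 15 h, solutions were filtered and mixed 1:1 with 1-propanol. Dissolved amount was quantified by UV (190–500 nm) against reference spectra at 0.167 mM in buffer/propanol.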

A short description of data set [3]: 1-octanol/water partition coefficient, log D of the compound at 1 uM at pH 7.4 after 2 hrs by LC-MS analysis. The data set is classed as physicochemical.
The nature of data set [4]: Competitive binding affinity to full length 6His-tagged recombinant Escherichia coli FimH CRD expressed in Escherichia coli HM125 after 1 hr in presence of fluorescence labelled N-(2-(3-(3',6'-dihydroxy-3-oxo-3H-spiro[isobenzofuran-1,9'-xanthene]-5-yl)thioureido)ethyl)-4-methylbenzamide by fluorescence polarization assay. The gist of the method: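 Full-length FimH was stabilized by FimG donor-strand peptide complementation. Serially diluted competitor was titrated into 300 nM FimHFL plus 10 nM fluorescent ligand in 20 mM HEPES pH 7.4, 150 mM NaCl, 50 μg/mL BSA. Mixtures were incubated ≥1 h at rt, and FP was read at excitation 485 nm and emission 528 nm. KD came from an equilibrium competition fit, n = 1.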

For a further data set, the system named is Escherichia coli. Description: Selectivity ratio of Kd for full length 6His-tagged recombinant Escherichia coli FimH CRD expressed in Escherichia coli HM125 to Kd for 6His-tagged recombinant Escherichia coli FimH lectin domain expressed in Escherichia coli HM125. The method in brief: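 Competitive FP, with Kd for each construct and the ratio taken as FimHFL/FimHLD. FimHFL was stabilised by donor-strand (DsG) complementation, run at 300 nM with 10 nM tracer for ≥1 h. FimHLD and tracer were equimolar at 50 nM, ≥24 h. Buffer: 20 mM HEPES pH 7.4, 150 mM NaCl, 50 μg/mL BSA; rt. Ex 485/em 528 nm, equilibrium competition fit; FL n=1, LD n=3.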

The nature of data set [5]: Binding affinity to full length 6His-tagged recombinant Escherichia coli FimH CRD expressed in Escherichia coli HM125 by isothermal titration calorimetry. The method in brief:
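FimHFL was coexpressed with FimC in E. coli HM125, and FimC was displaced by a FimG donor-strand peptide to give a stable construct. Buffer was 20 mM HEPES pH 7.4, 150 mM NaCl, with protein extensively dialyzed against it. Ligand (200–600 μM) was titrated into 20.3–62.1 μM protein in 1.5–2 μL injections at rt, single run. Isotherms were integrated automatically.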

As to `OC[C@H]1O[C@H](Oc2ccc(-c3ccc(Cl)cc3)cc2Cl)[C@@H](O)[C@@H](O)[C@@H]1O`, the Kd was found to be 3.9 nM in data set [1] and 251 nM in data set [4]. Moreover, the solubility kinetic at 15 h in data set [2] was 3.5 µg/mL (≈ 8.72 µM). The compound further came in with a pH-dependent lipophilicity (logD) at 2 h, 1 µM in data set [3] of 3.3.
Take `O=[N+]([O-])c1cccc(-c2ccc(O[C@H]3O[C@H](CO)[C@@H](O)[C@H](O)[C@@H]3O)c(Cl)c2)c1`: the Kd in data set [1] was found to be 0.1 nM; in data set [4], 39.1 nM. Besides, in data set [2], the solubility kinetic at 15 h came to 23 µg/mL (≈ 55.9 µM). Moreover, in data set [3], the logD at 2 h, 1 µM came to 2.4.
Turning to `CCCCCCCO[C@H]1O[C@H](CO)[C@@H](O)[C@H](O)[C@@H]1O`, the Selectivity ratio in the data set on Escherichia coli is 100. The solubility kinetic at 15 h in data set [2] was more than 3000 µg/mL. This compound also came in with a logD at 2 h, 1 µM in data set [3] of 1.7. For the same compound, the Kd is 3600 nM in data set [4] and 3200 nM in data set [5].
As to `OC[C@H]1O[C@H](Oc2ccc(-c3ccccc3)cc2Cl)[C@@H](O)[C@@H](O)[C@@H]1O`, the Kd in data set [1] is 2.8 nM; in data set [4], 458 nM. For the same compound, the solubility kinetic at 15 h in data set [2] came to 5.5 µg/mL (≈ 15 µM). The compound also registered a logD at 2 h, 1 µM in data set [3] of 2.6.
Regarding `OC[C@H]1O[C@H](Oc2ccc(-c3cccc(Cl)c3)cc2Cl)[C@@H](O)[C@@H](O)[C@@H]1O`, the Kd worked out at 2.3 nM in data set [1] and 353 nM in data set [4]. Moreover, the solubility kinetic at 15 h in data set [2] turned out to be 5.7 µg/mL (≈ 14.2 µM). The pH-dependent lipophilicity (logD) at 2 h, 1 µM in data set [3] came out at 3.2.
For `O=[N+]([O-])c1ccc(-c2ccc(O[C@H]3O[C@H](CO)[C@@H](O)[C@H](O)[C@@H]3O)c(Cl)c2)cc1`, in that order: 0.5 nM, 140 nM, 117 µg/mL (≈ 284 µM) and 2.3.
As to `Cc1ccc(C(=O)NCCNC(=S)Nc2ccc3c(c2)C(=O)OC32c3ccc(O)cc3Oc3cc(O)ccc32)cc1`, the Kd in data set [4] worked out at 137 nM.
`CC(=O)c1ccc(-c2ccc(O[C@H]3O[C@H](CO)[C@@H](O)[C@H](O)[C@@H]3O)c(Cl)c2)cc1`: the figures for the Kd in data set [1] and in data set [4] were 0.3 nM and 98.6 nM, respectively. Also, in data set [2], the solubility kinetic at 15 h is 16 µg/mL (≈ 39.1 µM). Moreover, the logD at 2 h, 1 µM in data set [3] was determined as 2.1.
As to `COc1ccc(-c2ccc(O[C@H]3O[C@H](CO)[C@@H](O)[C@H](O)[C@@H]3O)c(Cl)c2)cc1`, the Kd in data set [1] came to 2 nM; in data set [4], 344 nM. In addition, the solubility kinetic at 15 h in data set [2] worked out at 3.8 µg/mL (≈ 9.58 µM). In addition, the logD at 2 h, 1 µM in data set [3] stood at 2.7.
For `Cc1cccc(-c2ccc(O[C@H]3O[C@H](CO)[C@@H](O)[C@H](O)[C@@H]3O)c(Cl)c2)c1`, in that order: 1.7 nM, 380 nM, 7.1 µg/mL (≈ 18.6 µM) and 3.
For `COc1ccccc1-c1ccc(O[C@H]2O[C@H](CO)[C@@H](O)[C@H](O)[C@@H]2O)c(Cl)c1`, the Kd is 2.3 nM in data set [1] and 391 nM in data set [4]. For the same compound, the solubility kinetic at 15 h in data set [2] is more than 280 µg/mL. For the same compound, the log distribution coefficient (logD) at 2 h, 1 µM in data set [3] was 2.4.
For `N#Cc1cccc(-c2ccc(O[C@H]3O[C@H](CO)[C@@H](O)[C@H](O)[C@@H]3O)c(Cl)c2)c1`, in that order: 0.3 nM, 85.9 nM, 227 µg/mL (≈ 579 µM) and 2.1.
Regarding `OC[C@H]1O[C@H](Oc2ccc(-c3ccc(Cl)c(C(F)(F)F)c3)cc2Cl)[C@@H](O)[C@@H](O)[C@@H]1O`, the figures for the Kd in data set [1] and in data set [4] were 5.7 nM and 377 nM, respectively. In addition, the solubility kinetic at 15 h in data set [2] turned out to be 1 µg/mL (≈ 2.13 µM).
On to `N#Cc1ccc(-c2ccc(O[C@H]3O[C@H](CO)[C@@H](O)[C@H](O)[C@@H]3O)c(Cl)c2)cc1`, for which the values for the Kd in data set [4] and in data set [5] were 83.8 nM and 130 nM, respectively.
In the case of `Cc1ccc(-c2ccc(O[C@H]3O[C@H](CO)[C@@H](O)[C@H](O)[C@@H]3O)c(Cl)c2)cc1`, the values for the Kd in data set [1] and in data set [4] were 2.7 nM and 297 nM, respectively. Further, the solubility kinetic at 15 h in data set [2] was found to be 7.4 µg/mL (≈ 19.4 µM). This compound yielded a logD at 2 h, 1 µM in data set [3] of 3.3.
For `OC[C@H]1O[C@H](Oc2ccc(-c3cccc(C(F)(F)F)c3)cc2Cl)[C@@H](O)[C@@H](O)[C@@H]1O`, in that order: 3.3 nM, 575 nM, 36 µg/mL (≈ 82.8 µM) and 3.3.
In the case of `OC[C@H]1O[C@H](Oc2ccc(-c3ccc(Cl)cc3Cl)cc2Cl)[C@@H](O)[C@@H](O)[C@@H]1O`, the Kd in data set [1] amounted to 2.8 nM; in data set [4], 465 nM. Also, the solubility kinetic at 15 h in data set [2] is 8 µg/mL (≈ 18.4 µM).
For `OC[C@H]1O[C@H](Oc2ccc(-c3ccc(Cl)c(Cl)c3)cc2Cl)[C@@H](O)[C@@H](O)[C@@H]1O`, in that order: 4.3 nM, 692 nM and 2.3 µg/mL (≈ 5.28 µM).
As for `OC[C@H]1O[C@H](Oc2ccc(-c3ccccc3Cl)cc2Cl)[C@@H](O)[C@@H](O)[C@@H]1O`, the results for the Kd in data set [1] and in data set [4] were 2.6 nM and 434 nM, respectively. Besides, the solubility kinetic at 15 h in data set [2] amounted to 28 µg/mL (≈ 69.8 µM). This compound showed a logD at 2 h, 1 µM in data set [3] of 3.1.
For `Cc1ccccc1-c1ccc(O[C@H]2O[C@H](CO)[C@@H](O)[C@H](O)[C@@H]2O)c(Cl)c1`, in that order: 2.5 nM, 436 nM, 135 µg/mL (≈ 354 µM) and 2.9.
For `OC[C@H]1O[C@H](Oc2ccc(-c3ccc(C(F)(F)F)cc3)cc2Cl)[C@@H](O)[C@@H](O)[C@@H]1O`, in that order: 3.9 nM, 415 nM, 22 µg/mL (≈ 50.6 µM) and 3.4.

These data come from ChEMBL document CHEMBL4014317, “Urinary Tract Infection: Which Conformation of the Bacterial Lectin FimH Is Therapeutically Relevant?” (J Med Chem, 2017).
